Calls of active or inactive are those of the source. No cut-off for these calls is given here.
Experiments:
[1] = Binding affinity to MET in CD-1 mouse cochlear outer hair cells measured at -84 mV membrane potential in presence of calcium by patch clamp assay
[2] = species on record: Mus musculus; assay: (§1) Otoprotective activity against gentamicin-induced outer hair cell death in CD-1 mouse cochlea at 20 uM after 48 hrs by TRITC-phalloidin staining-based microscopic analysis relative to control; assay type: functional
Method in brief: (§2)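 Mouse cochlear cultures coincubated for 48 h with 5 μM gentamicin plus compound (5, 10 or 20 μM). OHCs counted in a 300 μm long segment of the mid-basal cochlea. Counts compared with 0.5% DMSO control and with gentamicin + 0.5% DMSO cultures.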

[3] = species on record: Mus musculus; assay: (§3) Otoprotective activity against gentamicin-induced outer hair cell death in CD-1 mouse cochlea at 5 uM after 48 hrs by TRITC-phalloidin staining-based microscopic analysis relative to control; assay type: functional; method in brief: as §2
[4] = species on record: Mus musculus; assay: (§4) Otoprotective activity against gentamicin-induced outer hair cell death in CD-1 mouse cochlea at 10 uM after 48 hrs by TRITC-phalloidin staining-based microscopic analysis relative to control; assay type: functional; method in brief: as §2
[5] = species on record: Mus musculus; assay: Inhibition of MET in CD-1 mouse cochlea outer hair cells assessed as blockade of MET currents at 10 uM measured at -160 mV to +80 mV membrane potential by patch clamp assay relative to control
Method in brief: (§5)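 OHC MET currents recorded before and during exposure to 10 μM compound. Fractional block taken as the current during exposure relative to the control current at each membrane potential.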

[6] = species on record: Mus musculus; assay: Inhibition of MET in CD-1 mouse cochlea outer hair cells assessed as blockade of MET currents at 10 uM measured at -164 mV membrane potential by patch clamp assay relative to control; method in brief: as §5
[7] = species on record: Mus musculus; assay: Inhibition of MET in CD-1 mouse cochlea outer hair cells assessed as reduction in MET currents at 10 uM measured at -160 mV to +80 mV membrane potential by patch clamp assay; method in brief: as §5
[8] = Cytotoxicity against CD-1 mouse cochlea assessed as induction of cell damage at 20 uM in presence of gentamicin after 48 hrs by confocal microscopic analysis; assay type: toxicity, tissue-based
Method in brief: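 Mouse cochlear cultures exposed 48 h to 5 μM gentamicin plus 20 μM compound, with 0.5% DMSO and gentamicin-only controls. Hair cells and bundle morphology imaged, including confocal imaging of IHC stereociliary bundles. OHC survival counted in a 300 μm segment of the mid-basal region.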

[9] = as §3; assay type: functional; method in brief: as §2
[10] = Cytotoxicity against CD-1 mouse cochlea assessed as induction of cell death in outer hair cell at >=30 uM after 48 hrs in presence of gentamicin by confocal microscopic analysis; assay type: toxicity, tissue-based
Method in brief: (§6)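 Mouse cochlear cultures exposed for 48 h to compound, either alone or with 5 μM gentamicin. Controls received 0.5% DMSO, or 5 μM gentamicin + 0.5% DMSO. Hair cell survival counted in a 300 μm segment of the mid-basal region. Confocal imaging used to assess IHC and OHC stereociliary bundle morphology.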

[11] = Cytotoxicity in CD-1 mouse cochlea assessed as induction of cell death in outer hair cell at 10 to 20 uM after 48 hrs by confocal microscopic analysis; assay type: toxicity, tissue-based; method in brief: as §6
[12] = Cytotoxicity in CD-1 mouse cochlea assessed as induction of cell damage in inner hair cell at 20 uM in presence of gentamicin after 48 hrs by confocal microscopic analysis; assay type: toxicity, tissue-based; method in brief: as §6
[13] = Cytotoxicity in CD-1 mouse cochlea assessed as disruption of hair bundle morphology in inner hair cell at 20 uM in presence of gentamicin after 48 hrs by confocal microscopic analysis; assay type: toxicity, tissue-based; method in brief: as §6
[14] = Cytotoxicity in CD-1 mouse cochlea assessed as disruption of hair bundle morphology in outer hair cell at 20 uM in presence of gentamicin after 48 hrs by confocal microscopic analysis; assay type: toxicity, tissue-based; method in brief: as §6
[15] = Cytotoxicity in CD-1 mouse cochlea assessed as disruption of hair bundle morphology in inner hair cell at 20 uM after 48 hrs by confocal microscopic analysis; assay type: toxicity, tissue-based; method in brief: as §6
[16] = Cytotoxicity in CD-1 mouse cochlea assessed as disruption of hair bundle morphology in outer hair cell at 20 uM after 48 hrs by confocal microscopic analysis; assay type: toxicity, tissue-based; method in brief: as §6
[17] = Cytotoxicity in CD-1 mouse cochlea assessed as induction of cell damage in inner hair cell at 20 uM after 48 hrs by confocal microscopic analysis; assay type: toxicity, tissue-based; method in brief: as §6
[18] = Cytotoxicity in CD-1 mouse cochlea assessed as induction of cell death in outer hair cell at >=30 uM after 48 hrs by confocal microscopic analysis; assay type: toxicity, tissue-based; method in brief: as §6
[19] = Cytotoxicity in CD-1 mouse cochlea assessed as induction of cell death in inner hair cell at >=30 uM in presence of gentamicin after 48 hrs by confocal microscopic analysis; assay type: toxicity, tissue-based; method in brief: as §6
[20] = Cytotoxicity in CD-1 mouse cochlea assessed as induction of cell death in inner hair cell at >=30 uM after 48 hrs by confocal microscopic analysis; assay type: toxicity, tissue-based; method in brief: as §6
[21] = species on record: Mus musculus; assay: Inhibition of MET in CD-1 mouse cochlear outer hair cells assessed as reduction in MET currents at 1 to 10 uM measured at -164 mV membrane potential by patch clamp assay
Method in brief: (§7)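 MET currents recorded from OHCs before and during extracellular superfusion of compound at 1, 3 and 10 μM, over membrane potentials from -164 to +96 mV. Currents normalized to the peak control current at +96 mV for each cell. Dose–response curves built at each membrane potential and fitted with eq 1 to give K_D and Hill coefficient.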

[22] = Binding affinity to MET in CD-1 mouse cochlear outer hair cells measured at -164 mV membrane potential by patch clamp assay; method in brief: as §7
[23] = Binding affinity to MET in CD-1 mouse cochlear outer hair cells measured at +16 mV membrane potential by patch clamp assay; method in brief: as §7
[24] = Binding affinity to MET in CD-1 mouse cochlear outer hair cells measured at +96 mV membrane potential by patch clamp assay; method in brief: as §7
[25] = Binding affinity to MET in CD-1 mouse cochlear outer hair cells measured at -84 mV membrane potential by patch clamp assay; method in brief: as §7
[26] = as §1; assay type: functional; method in brief: as §2
[27] = as §4; assay type: functional; method in brief: as §2
[28] = species on record: Mus musculus; assay: Inhibition of MET channel in CD-1 mouse cochlea outer hair bundles assessed as time constant of inward current decline at 1 uM at holding potential of […] by patch clamp assay
Method in brief: (§8)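 MET channels opened by steps from a holding potential of -84 mV, with 1 or 3 μM compound superfused. Currents averaged from 10 repetitions. The current decline was fitted with single exponentials to give time constants, and drug entry rates into hair cells were calculated from these.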

[29] = species on record: Mus musculus; assay: Inhibition of MET channel in CD-1 mouse outer hair bundles assessed as time constant of inward current decline at 3 uM at holding potential of […] by patch clamp assay; method in brief: as §8
[30] = species on record: Mus musculus; assay: Inhibition of MET channel in CD-1 mouse cochlea outer hair cells assessed as reduction in GTTR uptake at 100 uM preincubated for 5 mins followed by GTTR addition and measured after 24 mins by microscopic method
Method in brief: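 Mouse cochlear cultures pre-incubated 5 min with 100 μM compound or 1% DMSO, then 0.2 μM gentamicin Texas Red (GTTR) added. GTTR fluorescence intensity measured in first-row OHCs, with 10 cells analysed from each of three separate experiments (N = 30).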

[31] = species on record: Danio rerio; assay: Otoprotective activity against neomycin-induced neuromast hair cell death in 4 days post fertilized AB zebrafish larvae assessed as increase in hair cell survival incubated for 1 hr by inverted microscopic method; assay type: functional, organism-based
[32] = species on record: Danio rerio; assay: Otoprotective activity against gentamicin-induced neuromast hair cell death in 4 days post fertilized AB zebrafish larvae assessed as increase in hair cell survival incubated for 6 hrs by inverted microscopic method; assay type: functional, organism-based
[33] = Toxicity in 3 days post fertilized AB zebrafish larvae assessed as reduction in larvae survival at 100 uM incubated for 48 hrs; parameters: species or system Danio rerio; conditions: in vivo
Method in brief: (§9)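 Zebrafish larvae at 3 dpf treated with compound at 30 or 100 μM for 48 h in three trials. Larvae scored for survival and for circulation, then startled and assayed for movement.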

[34] = Toxicity in 3 days post fertilized AB zebrafish larvae assessed as reduction in larvae survival at 30 uM incubated for 48 hrs; parameters: species or system Danio rerio; conditions: in vivo; method in brief: as §9
[35] = Toxicity in 3 days post fertilized AB zebrafish larvae assessed as effect on blood circulation at 100 uM incubated for 48 hrs by inverted microscopic method; parameters: species or system Danio rerio; conditions: in vivo; method in brief: as §9
[36] = Toxicity in 3 days post fertilized AB zebrafish larvae assessed as effect on blood circulation at 30 uM incubated for 48 hrs by inverted microscopic method; parameters: species or system Danio rerio; conditions: in vivo; method in brief: as §9
[37] = Toxicity in 3 days post fertilized AB zebrafish larvae assessed as effect on larval movement at 100 uM incubated for 48 hrs; parameters: species or system Danio rerio; conditions: in vivo; method in brief: as §9
[38] = tested on: Klebsiella pneumoniae; assay: Effect on gentamycin-induced antibacterial activity against Klebsiella pneumoniae at 2.2 uM incubated for 16 to 20 hrs by BacTiter-Glo assay; assay type: ADME, organism-based; conditions: in vivo
[39] = tested on: Pseudomonas aeruginosa; assay: Effect on gentamycin-induced antibacterial activity against Pseudomonas aeruginosa at 2.2 uM incubated for 16 to 20 hrs by BacTiter-Glo assay; assay type: ADME, organism-based; conditions: in vivo
[40] = tested on: Staphylococcus aureus; assay: Effect on gentamycin-induced antibacterial activity against Staphylococcus aureus at 2.2 uM incubated for 16 to 20 hrs by BacTiter-Glo assay; assay type: ADME, organism-based; conditions: in vivo
[41] = tested on: Klebsiella pneumoniae; assay: Effect on gentamycin-induced antibacterial activity against Klebsiella pneumoniae at 11 uM incubated for 16 to 20 hrs by BacTiter-Glo assay; assay type: ADME, organism-based; conditions: in vivo
[42] = tested on: Pseudomonas aeruginosa; assay: Effect on gentamycin-induced antibacterial activity against Pseudomonas aeruginosa at 11 uM incubated for 16 to 20 hrs by BacTiter-Glo assay; assay type: ADME, organism-based; conditions: in vivo
[43] = tested on: Staphylococcus aureus; assay: Effect on gentamycin-induced antibacterial activity against Staphylococcus aureus at 11 uM incubated for 16 to 20 hrs by BacTiter-Glo assay; assay type: ADME, organism-based; conditions: in vivo
[44] = species on record: Mus musculus; conditions: CD-1, 10 uM
[45] = species on record: Mus musculus; conditions: CD-1, 10 uM; remark: listed apart in the source
[46] = species on record: Mus musculus; conditions: CD-1, 10 uM; remark: listed apart in the source
[47] = species on record: Mus musculus; conditions: CD-1, 1 to 10 uM
[48] = species on record: Mus musculus; conditions: CD-1, 1 to 10 uM; remark: listed apart in the source

Compound `CN[C@@H]1[C@H](O[C@H]2[C@H](O[C@@H]3[C@@H](O)[C@H](O)[C@@H](NC(=N)N)[C@H](O)[C@H]3NC(=N)N)O[C@@H](C)[C@]2(O)CO)O[C@@H](CO)[C@H](O)[C@H]1O` has a Kd [1] of 7 µM.

With `COc1ccccc1OCCNC(=O)COc1cccc2[nH]c3ccccc3c12` the Activity [2] was “inactive”.

With `COc1ccccc1OCCN(CCOc1ccccc1OC)CC(O)COc1cccc2[nH]c3ccccc3c12` (configuration not stated) the Activity [3] was “inactive”, the Activity [2] was “Active” and the Activity [4] was “inactive”. For the same compound, the inhibition [5] was 40% and the inhibition [6] was “Active”.

For `COc1ccccc1N1CCN(CC(O)COc2cccc3ccccc23)CC1` (configuration not stated), the Activity [2] was “Active”, the Activity [4] was “inactive” and the inhibition [7] was “inactive”.

In the case of `Cn1cc(C(F)(F)F)nc1-c1ccc(OCC(O)CNCCOc2ccc(O)c(C(N)=O)c2)cc1` (configuration not stated), the Activity [2] is reported as “inactive”.

For `OC(COc1cccc2[nH]c3ccccc3c12)CN1CCN(c2ccccc2)CC1` (configuration not stated), the Activity [2] was “inactive”.

With `COc1ccccc1OCCNCCOc1ccccc1OC` the Activity [2] was “inactive” and the inhibition [7] was “inactive”.

In the case of `COc1ccccc1OCCNCC(O)COc1ccc2c(c1)[nH]c1ccccc12` (configuration not stated), the Activity [2] is reported as “inactive” and the Activity [8] is reported as “Toxic”.

In the case of `COc1ccccc1OCCNCC(O)COc1cccc2[nH]c3ccccc3c12` (configuration not stated) [CARVEDILOL], the Activity [9] is reported as 54%, the Activity [10] is reported as “Toxic” and the Activity [11] is reported as “Non-Toxic”. For the same compound, the Activity [12] was “Toxic”, the Activity [13] was “Toxic” and the Activity [14] was “Toxic”. The Activity [15] was “Toxic”, the Activity [16] was “Toxic” and the Activity [17] was “Toxic”. The Activity [18] was “Toxic”, the Activity [19] was “Toxic” and the Activity [20] was “Toxic”. The inhibition [21] was “inactive”, the Kd [22] was 6.3 µM and the Kd [23] was 0.1 µM. For the same compound, the Kd [24] was 1.5 µM, the Kd [25] was 2 µM and the Activity [26] was 100%. The Activity [27] was 100%, the TIME [28] was 5e-06 h and the TIME [29] was 2.67e-06 h. For the same compound, the inhibition [30] was “Active”, the EC50 [31] was 2.47 µM and the EC50 [32] was 11 µM. For the same compound, the Activity [33] was “Toxic”, the Activity [34] was “Non-Toxic” and the Activity [35] was “Toxic”. For the same compound, the Activity [36] was “Non-Toxic”, the Activity [37] was “Toxic” and the Activity [38] was “Non-Toxic”. For the same compound, the Activity [39] was “Non-Toxic”, the Activity [40] was “Non-Toxic” and the Activity [41] was “Non-Toxic”. The Activity [42] was “Non-Toxic”, the Activity [43] was “Non-Toxic” and the inhibition [44] was “Active”. The inhibition [45] was “Active”, the inhibition [46] was “Active” and the inhibition [47] was “Active”. For the same compound, the inhibition [48] was “inactive”.

With `CC(C)NCC(O)COc1cccc2ccccc12` (configuration not stated) the Activity [2] was “inactive”.
